Measured values taken from ChEMBL document CHEMBL5584259, “NMR-Guided Isolation of Anti-inflammatory Carabranolides from the Fruits of Carpesium abrotanoides L” (J Nat Prod, 2024).

What was measured:
RAW264.7 [1] = test: Antiinflammatory activity in mouse RAW264.7 cells assessed as inhibition of LPS-induced NO production incubated for 24 hrs by Griess reagent based assay; type: functional, cell-based; settings: for IC50: RAW264.7, 24 h
How it was run: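 RAW264.7 (ATCC) grown in DMEM + 10% FBS, 37 °C, 5% CO2. Cells at 1 × 10^5/well treated with compound or dexamethasone at 1.25, 2.5, 5, 10, 20 μM in triplicate, then stimulated with LPS 100 ng/mL for 24 h. Supernatant nitrite measured with Griess reagent, absorbance 550 nm; IC50 from concentration series.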

RAW264.7 [2] = test: Cytotoxicity against mouse RAW264.7 cells assessed as reduction in cell viability up to 20 uM incubated for 24 hrs by MTT assay; type: toxicity, cell-based; settings: raw264.7, 24 h
How it was run: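 Viability read by MTT in parallel with the NO assay: RAW264.7 at 1 × 10^5/well, compound at 1.25–20 μM in triplicate, LPS 100 ng/mL for 24 h.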

RAW264.7 [3] = test: Antiinflammatory activity in mouse RAW264.7 cells assessed as inhibition of LPS-induced iNOS protein expression incubated for 24 hrs by Western blot analysis; type: functional, cell-based; settings: dose 5-20 µM
How it was run: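 Cells seeded at 5 × 10^5/well, exposed to compound at 10, 20, 40 μM or dexamethasone 5 μM, then LPS 0.5 μg/mL for 24 h. RIPA lysates run on 8% SDS-PAGE, transferred to PVDF. Probed overnight at 4 °C for iNOS with GAPDH as loading control, then secondary antibody 1 h at room temperature.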

Structure (SMILES) | inhibition (RAW264.7 [1]) | IC50 (RAW264.7 [1]) | Activity (RAW264.7 [2]) | inhibition (RAW264.7 [3])
C=C1C(=O)O[C@@H]2C[C@]3(C)[C@@H](CC[C@@H](C)OC(=O)CC4CCC(=O)C=C4C)[C@@H]3C[C@H]12 (stereo not given in full) | Dose-Dependent Effect | 9.15 µM | Non-Toxic | Dose-Dependent Effect
C=C1C(=O)O[C@@H]2C[C@]3(C)C(CC[C@@H](C)OC(=O)C[C@@H](O)CCCCCCCCCCCCCC)[C@@H]3C[C@H]12 (stereo not given in full) |  | > 20 µM | Non-Toxic | 
C=C1C(=O)O[C@@H]2C[C@]3(C)[C@@H](CC[C@@H](C)OC(=O)CCCCCCC/C=C/C/C=C/CCCCC)[C@@H]3C[C@H]12 |  | > 20 µM | Non-Toxic | 
C=C1C(=O)O[C@@H]2C[C@]3(C)[C@@H](CC[C@@H](C)OC(=O)CCCCCCCCC(O)CCCCCCO)[C@@H]3C[C@H]12 (stereo not given in full) |  | 9.87 µM | Non-Toxic | 
C=C1C(=O)O[C@@H]2C[C@]3(C)[C@@H](CC[C@@H](C)OC(C)=O)[C@@H]3C[C@H]12 | Dose-Dependent Effect | 5.64 µM | Non-Toxic | Dose-Dependent Effect
C=C1C(=O)O[C@@H]2C[C@]3(C)[C@@H](CC[C@@H](C)OC(=O)CCCC[C@@H](O)/C=C/[C@@H](O)[C@H](O)CCCCCCCC)[C@@H]3C[C@H]12 |  | 11.6 µM | Non-Toxic | 
C=C1C(=O)O[C@@H]2C[C@]3(C)[C@@H](CC[C@@H](C)OC(=O)CCCCCCCCCCCCCCC)[C@@H]3C[C@H]12 |  | > 20 µM | Non-Toxic | 
C=C1C(=O)O[C@@H]2C[C@]3(C)[C@@H](CC[C@@H](C)OC(=O)CCCCCCC[C@H]4OC(=O)C[C@H]4O)[C@@H]3C[C@H]12 |  | 15.1 µM | Non-Toxic | 
C=C1C(=O)O[C@@H]2C[C@]3(C)[C@@H](CC[C@@H](C)OC(=O)Cc4ccc(O)cc4C)[C@@H]3C[C@H]12 | Dose-Dependent Effect | 5.82 µM | Non-Toxic | Dose-Dependent Effect
C=C1C(=O)O[C@@H]2C[C@]3(C)C(CC[C@@H](C)OC(=O)CCCCCCCCO)[C@@H]3C[C@H]12 (stereo not given in full) |  | 9.75 µM | Non-Toxic | 
C=C1C(=O)O[C@@H]2C[C@]3(C)C(CC[C@@H](C)OC(=O)CCCCCCCC(=O)O)[C@@H]3C[C@H]12 (stereo not given in full) |  | 9.35 µM | Non-Toxic | 
C[C@@H]1C[C@H]2[C@@H]3CCC4=CC(=O)C=C[C@]4(C)[C@@]3(F)[C@@H](O)C[C@]2(C)[C@@]1(O)C(=O)CO [DEXAMETHASONE] |  | 8.52 µM |  | 
C=C1C(=O)O[C@@H]2C[C@]3(C)[C@@H](CC[C@@H](C)OC(=O)CCCCCCC[C@@H]4OC(=O)C[C@H]4O)[C@@H]3C[C@H]12 | Dose-Dependent Effect | 8.67 µM | Non-Toxic | Dose-Dependent Effect
C=C1C(=O)O[C@@H]2C[C@]3(C)[C@@H](CC[C@@H](C)OC(=O)CCCC[C@H](O)/C=C/[C@@H](O)[C@H](O)CCCCCCCC)[C@@H]3C[C@H]12 |  | 11.8 µM | Non-Toxic | 
